Measurements published in the RNAGym collection of RNA variant scans (doi:10.1002/anie.201605470).

B1: Osa-1-4 twister ribozyme (parent)
chain: CCGCCUAACACUGCCAAUGCCGGUCCCAAGCCCGGAUAAAAGUGGAGGGGGCGG

Variants of: B1
Assay: self-cleavage, relative activity (ratio to wild type); higher = more cleavage; co-transcriptional
Procedure, shortened: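 A DNA template was synthesised for a 54-nucleotide twister ribozyme from Oryza sativa, with 97 % wild-type base and 1 % of each other base at each of the 48 positions downstream of the cleavage site. The ribozyme cleaved itself co-transcriptionally during 2 h of in vitro transcription at 37 °C. Reverse transcription with a template-switching oligonucleotide, PCR amplification and deep sequencing followed, and cleavage status came from reads with or without upstream sequence. Relative activity is the fraction cleaved normalised to wild type.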

Row | Variant | self-cleavage
1 | CCGCCUAACACUGCCAAUGCCGGUCCCAAACCCGGAUAUAAGUGGAGGGGGCGG [A39U G30A] | 0.04
2 | CCGCCUAACACUGCCAAUGCCGGUCCCAACCCCGGAUAUAAGUGGAGGGGGCGG [A39U G30C] | 0.05
3 | CCGCCUAACACUGCCAAUGCCGGUCCCAAUCCCGGAUAUAAGUGGAGGGGGCGG [A39U G30U] | 0.05
4 | CCGCCUAACACUGCCAAUGCCGGUCCCAAGCCCAGAUAUAAGUGGAGGGGGCGG [A39U G34A] | 0.68
5 | CCGCCUAACACUGCCAAUGCCGGUCCCAAGCCCCGAUAUAAGUGGAGGGGGCGG [A39U G34C] | 0.25
6 | CCGCCUAACACUGCCAAUGCCGGUCCCAAGCCCUGAUAUAAGUGGAGGGGGCGG [A39U G34U] | 0.53
7 | CCGCCUAACACUGCCAAUGCCGGUCCCAAGCCCGAAUAUAAGUGGAGGGGGCGG [A39U G35A] | 0.83
8 | CCGCCUAACACUGCCAAUGCCGGUCCCAAGCCCGCAUAUAAGUGGAGGGGGCGG [A39U G35C] | 0.19
9 | CCGCCUAACACUGCCAAUGCCGGUCCCAAGCCCGUAUAUAAGUGGAGGGGGCGG [A39U G35U] | 0.87
10 | CCGCCUAACACUGCCAAUGCCGGUCCCAAGCCCGGAUAUAAAUGGAGGGGGCGG [A39U G42A] | 0.17
11 | CCGCCUAACACUGCCAAUGCCGGUCCCAAGCCCGGAUAUAACUGGAGGGGGCGG [A39U G42C] | 0.11
12 | CCGCCUAACACUGCCAAUGCCGGUCCCAAGCCCGGAUAUAAUUGGAGGGGGCGG [A39U G42U] | 0.07
13 | CCGCCUAACACUGCCAAUGCCGGUCCCAAGCCCGGAUAUAAGUAGAGGGGGCGG [A39U G44A] | 0.77
14 | CCGCCUAACACUGCCAAUGCCGGUCCCAAGCCCGGAUAUAAGUCGAGGGGGCGG [A39U G44C] | 0.91
15 | CCGCCUAACACUGCCAAUGCCGGUCCCAAGCCCGGAUAUAAGUUGAGGGGGCGG [A39U G44U] | 0.9
16 | CCGCCUAACACUGCCAAUGCCGGUCCCAAGCCCGGAUAUAAGUGAAGGGGGCGG [A39U G45A] | 0.12
17 | CCGCCUAACACUGCCAAUGCCGGUCCCAAGCCCGGAUAUAAGUGCAGGGGGCGG [A39U G45C] | 0.06
18 | CCGCCUAACACUGCCAAUGCCGGUCCCAAGCCCGGAUAUAAGUGUAGGGGGCGG [A39U G45U] | 0.05
19 | CCGCCUAACACUGCCAAUGCCGGUCCCAAGCCCGGAUAUAAGUGGAAGGGGCGG [A39U G47A] | 0.13
20 | CCGCCUAACACUGCCAAUGCCGGUCCCAAGCCCGGAUAUAAGUGGACGGGGCGG [A39U G47C] | 0.07
21 | CCGCCUAACACUGCCAAUGCCGGUCCCAAGCCCGGAUAUAAGUGGAUGGGGCGG [A39U G47U] | 0.11
22 | CCGCCUAACACUGCCAAUGCCGGUCCCAAGCCCGGAUAUAAGUGGAGAGGGCGG [A39U G48A] | 0.08
23 | CCGCCUAACACUGCCAAUGCCGGUCCCAAGCCCGGAUAUAAGUGGAGCGGGCGG [A39U G48C] | 0.05
24 | CCGCCUAACACUGCCAAUGCCGGUCCCAAGCCCGGAUAUAAGUGGAGUGGGCGG [A39U G48U] | 0.06
25 | CCGCCUAACACUGCCAAUGCCGGUCCCAAGCCCGGAUAUAAGUGGAGGAGGCGG [A39U G49A] | 0.11

Row | Variant | self-cleavage
26 | CCGCCUAACACUGCCAAUGCCGGUCCCAAGCCCGGAUAUAAGUGGAGGCGGCGG [A39U G49C] | 0.06
27 | CCGCCUAACACUGCCAAUGCCGGUCCCAAGCCCGGAUAUAAGUGGAGGUGGCGG [A39U G49U] | 0.08
28 | CCGCCUAACACUGCCAAUGCCGGUCCCAAGCCCGGAUAUAAGUGGAGGGAGCGG [A39U G50A] | 0.63
29 | CCGCCUAACACUGCCAAUGCCGGUCCCAAGCCCGGAUAUAAGUGGAGGGCGCGG [A39U G50C] | 0.82
30 | CCGCCUAACACUGCCAAUGCCGGUCCCAAGCCCGGAUAUAAGUGGAGGGUGCGG [A39U G50U] | 1.01
31 | CCGCCUAACACUGCCAAUGCCGGUCCCAAGCCCGGAUAUAAGUGGAGGGGACGG [A39U G51A] | 0.61
32 | CCGCCUAACACUGCCAAUGCCGGUCCCAAGCCCGGAUAUAAGUGGAGGGGCCGG [A39U G51C] | 0.06
33 | CCGCCUAACACUGCCAAUGCCGGUCCCAAGCCCGGAUAUAAGUGGAGGGGUCGG [A39U G51U] | 0.28
34 | CCGCCUAACACUGCCAAUGCCGGUCCCAAGCCCGGAUAUAAGUGGAGGGGGCAG [A39U G53A] | 0.49
35 | CCGCCUAACACUGCCAAUGCCGGUCCCAAGCCCGGAUAUAAGUGGAGGGGGCCG [A39U G53C] | 0.07
36 | CCGCCUAACACUGCCAAUGCCGGUCCCAAGCCCGGAUAUAAGUGGAGGGGGCUG [A39U G53U] | 0.19
37 | CCGCCUAACACUGCCAAUGCCGGUCCCAAGCCCGGAUAUAAGUGGAGGGGGCGA [A39U G54A] | 0.73
38 | CCGCCUAACACUGCCAAUGCCGGUCCCAAGCCCGGAUAUAAGUGGAGGGGGCGC [A39U G54C] | 0.73
39 | CCGCCUAACACUGCCAAUGCCGGUCCCAAGCCCGGAUAUAAGUGGAGGGGGCGU [A39U G54U] | 0.77
40 | CCGCCUAACACAGCCAAUGCCGGUCCCAAGCCCGGAUAUAAGUGGAGGGGGCGG [A39U U12A] | 0.59
41 | CCGCCUAACACCGCCAAUGCCGGUCCCAAGCCCGGAUAUAAGUGGAGGGGGCGG [A39U U12C] | 0.15
42 | CCGCCUAACACGGCCAAUGCCGGUCCCAAGCCCGGAUAUAAGUGGAGGGGGCGG [A39U U12G] | 0.15
43 | CCGCCUAACACUGCCAAAGCCGGUCCCAAGCCCGGAUAUAAGUGGAGGGGGCGG [A39U U18A] | 0.95
44 | CCGCCUAACACUGCCAACGCCGGUCCCAAGCCCGGAUAUAAGUGGAGGGGGCGG [A39U U18C] | 0.97
45 | CCGCCUAACACUGCCAAGGCCGGUCCCAAGCCCGGAUAUAAGUGGAGGGGGCGG [A39U U18G] | 0.88
46 | CCGCCUAACACUGCCAAUGCCGGACCCAAGCCCGGAUAUAAGUGGAGGGGGCGG [A39U U24A] | 0.07
47 | CCGCCUAACACUGCCAAUGCCGGCCCCAAGCCCGGAUAUAAGUGGAGGGGGCGG [A39U U24C] | 0.12
48 | CCGCCUAACACUGCCAAUGCCGGGCCCAAGCCCGGAUAUAAGUGGAGGGGGCGG [A39U U24G] | 0.03
49 | CCGCCUAACACUGCCAAUGCCGGUCCCAAGCCCGGAAAUAAGUGGAGGGGGCGG [A39U U37A] | 0.99
